Data as given in ChEMBL document CHEMBL5030552, “Computational Design of Potent D-Peptide Inhibitors of SARS-CoV-2” (J Med Chem, 2021).

Legend:
[1] = molecular target: Spike glycoprotein (Severe acute respiratory syndrome coronavirus 2, UniProt P0DTC2); experiment: Binding affinity to SARS-CoV-2 spike protein receptor-binding domain by biolayer interferometry (BLI) assay
Method in brief: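 BLI was run at 25 °C with shaking at 1000 rpm. His-tagged RBD (200 nM) was loaded on Ni-NTA sensors, then peptides were applied at several concentrations, and dissociation was read in baseline wells. Signals were referenced against His-tagged SUMO and RBD-only sensors. Subtracted curves were fitted for ka, kd and Kd.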

[2] = test system: Vero; experiment: Cytotoxicity against African green monkey Vero cells assessed as viable cells measured by MTS assay; type: cell-based; settings: chlorocebus sabaeus
Method in brief: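 Vero cells (1.5 × 10⁴/well, 24 h growth) were exposed in the neutralization-assay format without virus. Peptides were twofold-diluted from 100 to 0.1953 μM from DMSO stocks diluted in PBS. Viability was read with MTS.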

[3] = Stability of the compound in proteinase K (unknown origin) in presence of serum assessed as loss of peptide measured after 2.5 hr; type: ADME; settings: read-out: Drug degradation
[4] = test system: SARS-CoV-2; experiment: Antiviral activity against SARS-CoV-2 assessed as neutralization viral infection in Vero cells by measuring cytopathic effect incubated for 4 days by crystal violet staining based assay; type: functional, organism-based; settings: Severe acute respiratory syndrome coronavirus 2, Vero, 96 h

Compound `CC[C@@H](C)[C@@H](N)C(=O)N[C@H](CC(N)=O)C(=O)N[C@H](CCC(N)=O)C(=O)N[C@H](Cc1ccc(O)cc1)C(=O)N[C@H](CCSC)C(=O)N[C@H](CCC(=O)O)C(=O)N[C@H](CCC(=O)O)C(=O)N[C@@H](C(=O)N[C@H](CCC(=O)O)C(=O)N[C@H](Cc1cnc[nH]1)C(=O)N[C@H](C)C(=O)N[C@H](C)C(=O)N[C@H](CO)C(=O)N[C@H](CCCNC(=N)N)C(=O)N[C@H](Cc1ccccc1)C(=O)N[C@H](C)C(=O)N[C@H](Cc1ccc(O)cc1)C(=O)N[C@H](Cc1ccccc1)C(=O)N[C@H](Cc1ccccc1)C(=O)N[C@H](Cc1ccc(O)cc1)C(=O)N[C@H](CCC(N)=O)C(=O)N[C@H](Cc1cnc[nH]1)C(=O)N[C@H](CC(C)C)C(=O)N[C@H](C)C(=O)O)[C@H](C)CC` has a Kd [1] of 105 nM.
With `CC[C@@H](C)[C@@H](NC(=O)CNC(=O)[C@@H](CC(C)C)NC(=O)CNC(=O)[C@@H](CCCCN)NC(=O)CNC(=O)[C@@H](CC(=O)O)NC(=O)[C@@H](Cc1ccccc1)NC(=O)[C@H](N)CCCNC(=N)N)C(=O)N[C@H](Cc1ccc(O)cc1)C(=O)N[C@H](CCC(N)=O)C(=O)N[C@H](Cc1ccc(O)cc1)C(=O)N[C@H](CCSC)C(=O)N[C@H](CCC(=O)O)C(=O)N[C@H](CCC(=O)O)C(=O)N[C@@H](C(=O)N[C@H](CCC(=O)O)C(=O)N[C@H](Cc1cnc[nH]1)C(=O)N[C@H](C)C(=O)N[C@H](C)C(=O)N[C@H](CO)C(=O)N[C@H](CCCNC(=N)N)C(=O)N[C@H](Cc1ccccc1)C(=O)N[C@H](C)C(=O)N[C@H](Cc1ccc(O)cc1)C(=O)N[C@H](Cc1ccccc1)C(=O)N[C@H](Cc1ccccc1)C(=O)N[C@H](Cc1ccc(O)cc1)C(=O)N[C@H](CCC(N)=O)C(=O)N[C@H](Cc1cnc[nH]1)C(=O)N[C@H](CC(C)C)C(=O)N[C@H](C)C(=O)O)[C@H](C)CC` the Activity [2] was “Non-Toxic”, the metabolised at 2.5 h [3] was 87.5% and the IC50 [4] was 5760 nM. For the same compound, the Kd [1] was 29 nM.
For `CC[C@@H](C)[C@@H](NC(=O)[C@@H](Cc1cnc[nH]1)NC(=O)[C@H](NC(=O)[C@@H](CCC(=O)O)NC(=O)[C@@H](CCC(=O)O)NC(=O)[C@@H](CCSC)NC(=O)[C@@H](CC(C)C)NC(=O)[C@@H](C)NC(=O)[C@@H](Cc1ccc(O)cc1)NC(=O)[C@@H](CC(C)C)NC(=O)[C@@H](C)NC(=O)[C@H](NC(=O)[C@@H](CCC(N)=O)NC(=O)[C@H](N)CC(C)C)[C@H](C)O)[C@H](C)CC)C(=O)N[C@H](C)C(=O)N[C@H](C)C(=O)N[C@H](CC(C)C)C(=O)N[C@H](CCC(=O)O)C(=O)N[C@H](CCCCN)C(=O)N[C@@H](C(=O)N[C@H](Cc1c[nH]c2ccccc12)C(=O)N[C@@H](C(=O)N[C@H](C)C(=O)N[C@H](CC(C)C)C(=O)N[C@H](CCCNC(=N)N)C(=O)N[C@H](Cc1cnc[nH]1)C(=O)N[C@H](CCC(N)=O)C(=O)N[C@H](Cc1ccc(O)cc1)C(=O)N[C@@H](C(=O)O)[C@H](C)O)[C@H](C)O)[C@H](C)O`, the Activity [2] was “Non-Toxic”, the metabolised at 2.5 h [3] was 82.9% and the IC50 [4] was 6560 nM. For the same compound, the Kd [1] was 31 nM.
